{"data": "Published values pooled from the literature", "target": "5-hydroxytryptamine receptor 7 (HTR7, Homo sapiens, UniProt P34969)", "concentration": "10 µM", "note": "Lines come from different studies, so protocols differ."}
{"SMILES": "CCCNc1nc2ccccc2n1Cc1ccc(Cl)cc1", "read-out": "ligand displacement", "inhibition [%]": 13.5}
{"SMILES": "COc1cc(NC(C)=O)c(Cl)cc1C(=O)Nc1nccs1", "read-out": "ligand displacement", "method": "radioligand", "inhibition [%]": -7.7}
{"SMILES": "COc1cc2c3c(c1OC)-c1cc4c(cc1CC3N(C)CC2c1ccccc1)OCO4 (stereo not drawn)", "read-out": "ligand displacement", "method": "radioligand", "inhibition [%]": "< 50"}
{"SMILES": "CCN(CC)c1ccc(C2Nc3ccc(C(=O)c4ccccc4)cc3NC3=C2C(=O)CC(C)(C)C3)cc1 (stereo not drawn)", "read-out": "ligand displacement", "method": "radioligand", "inhibition [%]": 4}
{"SMILES": "Oc1cccc(Nc2nc(-c3ccc(F)cc3F)cs2)c1", "read-out": "ligand displacement", "method": "radioligand", "inhibition [%]": -31.9}
{"SMILES": "CC(C)(C)OC(=O)N1CCCC1CNC1CCC(c2cc(F)ccc2F)(S(=O)(=O)c2ccc(Cl)cc2)CC1 (stereo not drawn)", "read-out": "cell-free assay", "inhibition [%]": 70.7}
{"SMILES": "N#Cc1cc(Cn2c(N3CCCC3)nc3ccccc32)ccc1F", "read-out": "ligand displacement", "inhibition [%]": -11.2}
{"SMILES": "C[C@@H](c1cccc(C#N)c1)n1cc(Cl)cc(C(N)=O)c1=N", "read-out": "ligand displacement", "inhibition [%]": 4.17}
{"SMILES": "COc1cc2c3c(c1OC)-c1cc4c(cc1CC3N(C)CC2)OCO4 (racemic)", "read-out": "ligand displacement", "method": "radioligand", "inhibition [%]": 96.7}
